# Calls of active or inactive are those of the source. The calls are words filed in the database; no cut-off is given here.
# Experiments:
# [1] = Binding affinity to poly(dA-dT)n DNA (unknown origin) assessed as change in melting temperature at 0.3 molar ratio of compound:DNA by spectrophotometric analysis
# Procedure, shortened: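 Thermal melting with poly(dA-dT) in CAC 10 buffer (10 mM cacodylic acid, 1 mM EDTA, 100 mM NaCl, pH 7.0), 1 cm quartz cuvettes, heated at 0.5 °C/min. DNA concentration set by absorbance at 260 nm; 0.3 mol compound per mol DNA, DNA alone as control. Tm taken from peak of first-derivative (dA/dT) curve; ΔTm = Tm complex − Tm free DNA.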
# [2] = Selectivity index, ratio of IC50 for rat L6 cells to IC50 for Trypanosoma brucei rhodesiense STIB900 bloodstream forms; format: toxicity; conditions: read-out: Ratio IC50
# Procedure, shortened: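 Selectivity index calculated as IC50 in L6 cells divided by IC50 against T. b. rhodesiense STIB900.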
# [3] = tested on: L6; experiment: Cytotoxicity against rat L6 cells; format: cell-based
# [4] = tested on: Trypanosoma brucei rhodesiense; experiment: Antitrypanosomal activity against Trypanosoma brucei rhodesiense STIB900 infected in NMRI mouse assessed as aparasitemic mouse at 5 mg/kg, ip for 4 consecutive days starting from day 3 post infection measured up to day 60 post infection relative to control; format: functional
# Procedure, shortened: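 STIB900 acute-stage mouse model of T. b. rhodesiense infection; compound given intraperitoneally at 5 mg/kg daily for four consecutive days (4 × 5 mg/kg), 4 infected mice per group; cure rate reported as mice cured out of 4.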
# [5] = tested on: Trypanosoma brucei rhodesiense; experiment: Antitrypanosomal activity against Trypanosoma brucei rhodesiense STIB900 bloodstream forms after 70 hrs by Alamar blue assay; format: functional; conditions: STIB900, 70 h
# Procedure, shortened: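 In vitro viability assay on T. b. rhodesiense strain STIB900; values are the average of duplicate determinations.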
# [6] = tested on: Trypanosoma brucei rhodesiense; experiment: Potency index, ratio of DAPI IC50 to compound IC50 for Trypanosoma brucei rhodesiense STIB900 bloodstream forms; format: functional
# [7] = Binding affinity to poly(dA-dT)n DNA minor groove (unknown origin) assessed as positive induced CD signal at 1:20 to 5:20 molar ratio of compound:DNA by CD spectroscopic analysis
# Procedure, shortened: (§1)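 CD spectra recorded at 25 °C in MES 10 buffer (10 mM MES, 100 mM NaCl, 1 mM EDTA) over a series of compound-to-DNA ratios.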
# [8] = Binding affinity to poly(dA-dT)n DNA minor groove (unknown origin) assessed as positive induced CD signal at 1:20 to 8:20 molar ratio of compound:DNA by CD spectroscopic analysis; procedure, shortened: as §1
# [9] = tested on: Mus musculus; experiment: Toxicity in NMRI mouse infected with Trypanosoma brucei rhodesiense STIB900 assessed as death at 5 mg/kg, ip for 4 consecutive days starting from day 3 post infection; format: organism-based; conditions: in vivo
# Procedure, shortened: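 Acute-stage STIB900 mouse model, four infected mice per compound, given 5 mg/kg intraperitoneally once daily on four consecutive days (4 × 5 mg/kg). Deaths among treated mice were counted out of 4, alongside cure of survivors. Other protocol details follow an earlier report.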
compound,measurement,setting,value
N=C(N)c1ccc2[nH]c(-c3ccc(C(=N)N)o3)cc2c1,ΔTm,[1],21.4 °C
same,selectivity ratio,[2],900
same,IC50,[3],2700 nM
same,Activity,[4],100%
same,IC50,[5],3 nM
same,Ratio IC50,[6],2 - 6
same,Activity,[7],Active
N=C(N)c1ccc(-c2cc3ccc(C(=N)N)cc3[nH]2)cc1 [DAPI],ΔTm,[1],> 27 °C
same,selectivity ratio,[2],48
same,Activity,[7],Active
N=C(N)c1ccc(-c2cc3ccc(C(=N)N)cc3[nH]2)nc1,ΔTm,[1],22.1 °C
same,selectivity ratio,[2],133
same,IC50,[3],3200 nM
same,Activity,[4],100%
same,IC50,[5],24 nM
same,Activity,[8],Active
N=C(N)c1ccc2cc(-c3ccc(C(=N)N)s3)[nH]c2c1,ΔTm,[1],10 °C
same,selectivity ratio,[2],409
same,IC50,[3],4500 nM
same,IC50,[5],11 nM
same,Ratio IC50,[6],2 - 6
N=C(N)c1ccc2cc(-c3ccc(C(=N)N)o3)[nH]c2c1,ΔTm,[1],11 °C
same,selectivity ratio,[2],800
same,Activity,[9],Toxic
same,IC50,[3],7200 nM
same,Activity,[4],inactive
same,IC50,[5],9 nM
same,Ratio IC50,[6],2 - 6
N=C(N)c1ccc(-c2cc3cc(C(=N)N)ccc3[nH]2)nc1,ΔTm,[1],> 26 °C
same,selectivity ratio,[2],5320
same,IC50,[3],21300 nM
same,Activity,[4],100%
same,IC50,[5],4 nM
same,Ratio IC50,[6],2 - 6
Cc1cc(-c2cc3ccc(C(=N)N)cc3[nH]2)ccc1C(=N)N,ΔTm,[1],> 26 °C
same,selectivity ratio,[2],3140
same,IC50,[3],15700 nM
same,Activity,[4],75%
same,IC50,[5],5 nM
same,Ratio IC50,[6],2 - 6
COc1ccc(-c2cc3ccc(C(=N)N)cc3[nH]2)cc1,ΔTm,[1],12.6 °C
same,selectivity ratio,[2],6
same,IC50,[3],29000 nM
same,IC50,[5],4870 nM
N=C(N)c1ccc2[nH]c(-c3ccc(C(=N)N)nc3)cc2c1,ΔTm,[1],12.1 °C
same,selectivity ratio,[2],394
same,IC50,[3],1800 nM
same,Activity,[4],25%
same,IC50,[5],5 nM
same,Ratio IC50,[6],2 - 6
N=C(N)c1ccc2cc(-c3ccc(C(=N)N)nc3)[nH]c2c1,ΔTm,[1],15.3 °C
same,selectivity ratio,[2],667
same,IC50,[3],2000 nM
same,Activity,[4],25%
same,IC50,[5],3 nM
same,Ratio IC50,[6],2 - 6
Cc1cc(-c2cc3cc(C(=N)N)ccc3[nH]2)ccc1C(=N)N,ΔTm,[1],15.3 °C
same,selectivity ratio,[2],7830
same,IC50,[3],23500 nM
same,Activity,[4],75%
same,IC50,[5],3 nM
same,Ratio IC50,[6],2 - 6
N=C(N)c1ccc(-c2cc3cc(C(=N)N)ccc3[nH]2)cc1,ΔTm,[1],19.2 °C
COc1cc(C(=N)N)ccc1-c1cc2ccc(C(=N)N)cc2[nH]1,ΔTm,[1],> 26 °C
same,selectivity ratio,[2],4880
same,IC50,[3],29600 nM
same,Activity,[4],100%
same,IC50,[5],6 nM
same,Ratio IC50,[6],2 - 6
same,Activity,[7],Active
